Measured values: PMC10448692 (ACS Omega, 2023)

How the values were obtained:
DNA (PDB ID: 1BNA) = details: reported docking; cited from earlier work
[1] = Lipophilicity by shake flask, n-octanol/water partition; assay type: physicochemical; details: room temperature
How it was run: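 Shake-flask method. Each compound was added separately to n-octanol and to double-distilled water and shaken 24 h at room temperature to saturate each phase. Undissolved solid was removed by centrifugation or filtration, and the saturated solution was evaporated to dryness. Residue weight gave solubility, from which logS and logP were computed.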

Compound: O=C(O)CNC1CCCCC1 [CHgly, cyclohexyl glycine]
- docking energy with DNA (DNA (PDB ID: 1BNA)): -5.71 kcal/mol

Compound: NCC(=O)O [gly, Glycine]
- experimental logP [1]: −2.7
- experimental logP ([1]; listed as Gly): –2.76
